Experimental data as given in ChEMBL document CHEMBL1641579, “Synthesis and biological evaluation of 7-substituted-1-(3-bromophenylamino)isoquinoline-4-carbonitriles as inhibitors of myosin light chain kinase and epidermal growth factor receptor” (Bioorg Med Chem, 2011).

Experiments:
[1] = biological target: T1, Mitogen-activated protein kinase kinase kinase kinase 2 (Homo sapiens) (UniProt Q12851); assay: Inhibition of GCK assessed as residual activity at 10 uM
T1 sequence (whole entry): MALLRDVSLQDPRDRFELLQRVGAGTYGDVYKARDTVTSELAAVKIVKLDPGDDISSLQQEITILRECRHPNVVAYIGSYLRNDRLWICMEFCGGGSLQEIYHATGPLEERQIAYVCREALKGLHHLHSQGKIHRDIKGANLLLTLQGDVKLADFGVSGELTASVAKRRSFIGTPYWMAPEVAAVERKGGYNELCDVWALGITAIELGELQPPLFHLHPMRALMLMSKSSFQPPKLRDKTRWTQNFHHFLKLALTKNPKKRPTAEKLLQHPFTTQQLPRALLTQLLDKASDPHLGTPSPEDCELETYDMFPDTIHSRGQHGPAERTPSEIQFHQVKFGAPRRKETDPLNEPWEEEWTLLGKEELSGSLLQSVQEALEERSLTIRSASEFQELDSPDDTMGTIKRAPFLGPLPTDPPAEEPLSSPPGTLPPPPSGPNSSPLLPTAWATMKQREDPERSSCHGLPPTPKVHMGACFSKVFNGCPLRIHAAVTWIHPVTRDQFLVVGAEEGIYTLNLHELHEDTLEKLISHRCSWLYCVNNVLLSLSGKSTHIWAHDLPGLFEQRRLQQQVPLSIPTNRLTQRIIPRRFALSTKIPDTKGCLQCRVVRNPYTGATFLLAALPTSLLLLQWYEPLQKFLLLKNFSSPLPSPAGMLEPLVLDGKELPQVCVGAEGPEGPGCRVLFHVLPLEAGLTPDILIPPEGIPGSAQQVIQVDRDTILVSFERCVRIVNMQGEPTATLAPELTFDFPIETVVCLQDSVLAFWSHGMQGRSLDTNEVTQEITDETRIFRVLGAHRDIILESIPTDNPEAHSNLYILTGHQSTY
How it was run: (§1)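 Kinase panel screen run as a radioactive activity assay at single compound concentration. Score reported as percent activity remaining relative to DMSO controls (100%).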

[2] = biological target: T2, Serine/threonine-protein kinase TBK1 (Homo sapiens) (UniProt Q9UHD2); assay: Inhibition of TBK1 assessed as residual activity at 10 uM
T2 sequence (whole entry): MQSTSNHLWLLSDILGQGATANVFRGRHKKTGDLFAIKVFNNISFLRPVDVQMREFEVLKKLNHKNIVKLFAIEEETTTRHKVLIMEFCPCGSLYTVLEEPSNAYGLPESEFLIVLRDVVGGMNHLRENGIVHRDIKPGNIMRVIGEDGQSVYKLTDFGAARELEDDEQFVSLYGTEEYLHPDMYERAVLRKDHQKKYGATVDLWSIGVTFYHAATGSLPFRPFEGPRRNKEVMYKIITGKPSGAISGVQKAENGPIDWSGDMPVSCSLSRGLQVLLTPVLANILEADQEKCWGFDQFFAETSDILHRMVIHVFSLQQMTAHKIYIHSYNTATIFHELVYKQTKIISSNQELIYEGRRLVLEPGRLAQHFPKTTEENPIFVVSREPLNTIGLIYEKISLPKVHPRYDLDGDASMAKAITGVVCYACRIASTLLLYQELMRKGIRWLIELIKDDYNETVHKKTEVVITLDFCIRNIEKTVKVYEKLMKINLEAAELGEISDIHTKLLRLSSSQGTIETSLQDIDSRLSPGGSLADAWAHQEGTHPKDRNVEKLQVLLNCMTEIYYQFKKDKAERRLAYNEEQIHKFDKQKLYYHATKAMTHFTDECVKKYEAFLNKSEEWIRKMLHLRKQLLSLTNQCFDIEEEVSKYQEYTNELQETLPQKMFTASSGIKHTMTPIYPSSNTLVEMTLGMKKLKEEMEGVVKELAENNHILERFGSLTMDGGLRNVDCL
How it was run: (§2)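 Panel screen by radioactive kinase assay at a single inhibitor concentration. Score is the percent activity remaining relative to DMSO controls (100%).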

[3] = biological target: Serine/threonine-protein kinase pim-1 (Homo sapiens) (UniProt P11309); assay: Inhibition of PIM1 assessed as residual activity at 10 uM; how it was run: as §2
[4] = biological target: Mitogen-activated protein kinase 1 (Homo sapiens) (UniProt P28482); assay: Inhibition of ERK2 assessed as residual activity at 10 uM; how it was run: as §1
[5] = biological target: T3, Mitogen-activated protein kinase 15 (Homo sapiens) (UniProt Q8TD08); assay: Inhibition of ERK8 assessed as residual activity at 10 uM; how it was run: as §1
T3 sequence (whole entry): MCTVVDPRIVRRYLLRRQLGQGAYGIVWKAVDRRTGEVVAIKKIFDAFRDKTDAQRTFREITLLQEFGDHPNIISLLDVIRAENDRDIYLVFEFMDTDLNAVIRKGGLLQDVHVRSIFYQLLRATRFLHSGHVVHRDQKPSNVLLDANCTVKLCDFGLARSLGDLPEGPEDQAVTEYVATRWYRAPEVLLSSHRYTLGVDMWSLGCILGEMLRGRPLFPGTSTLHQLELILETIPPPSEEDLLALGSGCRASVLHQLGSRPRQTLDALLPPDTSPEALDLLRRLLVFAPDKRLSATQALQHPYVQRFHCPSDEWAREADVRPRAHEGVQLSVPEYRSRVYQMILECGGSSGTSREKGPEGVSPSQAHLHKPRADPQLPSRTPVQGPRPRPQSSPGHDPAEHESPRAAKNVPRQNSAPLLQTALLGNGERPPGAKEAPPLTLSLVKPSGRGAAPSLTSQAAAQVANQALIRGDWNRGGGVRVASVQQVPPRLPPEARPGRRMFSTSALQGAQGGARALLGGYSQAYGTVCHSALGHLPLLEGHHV

[6] = Inhibition of CK2 assessed as residual activity at 10 uM; how it was run: as §1
[7] = biological target: T4, Dual specificity tyrosine-phosphorylation-regulated kinase 3 (Homo sapiens) (UniProt O43781); assay: Inhibition of DYRK3 assessed as residual activity at 10 uM; how it was run: as §1
T4 sequence (whole entry): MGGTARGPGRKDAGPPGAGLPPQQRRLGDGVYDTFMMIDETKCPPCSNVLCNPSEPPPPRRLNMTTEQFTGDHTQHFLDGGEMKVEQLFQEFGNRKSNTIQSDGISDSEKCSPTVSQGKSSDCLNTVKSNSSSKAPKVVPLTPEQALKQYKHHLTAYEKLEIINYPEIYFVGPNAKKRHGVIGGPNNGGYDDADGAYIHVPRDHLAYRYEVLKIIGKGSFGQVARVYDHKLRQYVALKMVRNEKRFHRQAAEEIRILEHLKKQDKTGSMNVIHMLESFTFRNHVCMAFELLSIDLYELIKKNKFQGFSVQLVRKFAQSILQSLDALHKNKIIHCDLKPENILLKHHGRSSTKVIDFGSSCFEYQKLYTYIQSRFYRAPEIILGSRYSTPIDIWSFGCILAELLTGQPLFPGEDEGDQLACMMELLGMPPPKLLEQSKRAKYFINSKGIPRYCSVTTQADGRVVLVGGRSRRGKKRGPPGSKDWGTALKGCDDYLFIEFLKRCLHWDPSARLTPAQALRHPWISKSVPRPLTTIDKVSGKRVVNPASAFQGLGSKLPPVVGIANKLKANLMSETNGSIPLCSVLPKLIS

Serine/threonine-protein kinase pim-1 (Homo sapiens), sequence (P11309 whole entry, looked up): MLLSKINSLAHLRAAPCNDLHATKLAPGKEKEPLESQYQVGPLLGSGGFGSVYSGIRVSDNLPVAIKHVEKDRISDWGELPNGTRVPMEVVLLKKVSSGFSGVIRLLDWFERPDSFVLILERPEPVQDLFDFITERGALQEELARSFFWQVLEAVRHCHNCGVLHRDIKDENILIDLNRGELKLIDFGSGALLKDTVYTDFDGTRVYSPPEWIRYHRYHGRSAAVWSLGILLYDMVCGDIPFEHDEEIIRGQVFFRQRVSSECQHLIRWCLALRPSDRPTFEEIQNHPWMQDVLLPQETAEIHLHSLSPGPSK
Mitogen-activated protein kinase 1 (Homo sapiens), sequence (P28482 whole entry): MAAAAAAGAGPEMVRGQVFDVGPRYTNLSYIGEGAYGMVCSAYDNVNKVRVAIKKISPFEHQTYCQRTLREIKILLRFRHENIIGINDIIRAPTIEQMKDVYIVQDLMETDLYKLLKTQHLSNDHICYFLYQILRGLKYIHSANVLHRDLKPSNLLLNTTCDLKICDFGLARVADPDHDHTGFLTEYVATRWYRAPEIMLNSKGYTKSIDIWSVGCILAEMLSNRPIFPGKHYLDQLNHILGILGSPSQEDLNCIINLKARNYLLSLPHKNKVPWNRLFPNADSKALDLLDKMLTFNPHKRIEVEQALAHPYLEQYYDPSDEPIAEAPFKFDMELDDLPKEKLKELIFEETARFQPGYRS

Compound | Activity [1] | Activity [2] | Activity [3] | Activity [4] | Activity [5] | Activity [6] | Activity [7]
CN1CCN(CCC(=O)Nc2ccc3c(C#N)cnc(Nc4cccc(Br)c4)c3c2)CC1 | 84% | 87% | 73% | 95% | 72% | 90% | 81%
CN(C)C/C=C/C(=O)Nc1ccc2c(C#N)cnc(Nc3cccc(Br)c3)c2c1 | 84% | 82% | 73% | 81% | 78% | 99% | 75%
CN(C)CCCC(=O)Nc1ccc2c(C#N)cnc(Nc3cccc(Br)c3)c2c1 | 80% | 99% | 68% | 100% | 75% | 100% | 73%
